Active and inactive are the calls of the source. The calls are words filed in the database; no cut-off is given here.
What was measured:
HepG2 [1] = experiment: Antiproliferative activity against human HepG2 cells assessed as inhibition of cell proliferation after 72 hrs by MTT assay; format: functional, cell-based; conditions: HepG2, 72 h
In short: (§1)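 Cells seeded in 96-well plates and grown 24 h to reach exponential growth, then exposed to test compounds in culture medium for 72 h. Viability read by MTT absorbance at 490 nm relative to untreated cells. IC50 is the concentration giving 50% inhibition of proliferation.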

Hepatitis B virus [2] = experiment: (§2) Antiviral activity against HBV infected in human HepG2.2.15 cells assessed as inhibition of DNA replication at 0.8 uM supplemented with fresh medium containing compound every 2 days for 6 days by RT-PCR analysis relative to control; format: functional; conditions: HepG2 2.2.15, 144 h, time 6 day
In short: (§3)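 HepG2 2.2.15 cells (2×10^5/well, 24-well) left 24 h to recover from trypsinization, then given fresh medium with compound (single-point screen at 0.8 μM), renewed every 2 days for 6 days. Intracellular HBV DNA extracted and quantified by real-time PCR. IC50 is the dose giving 50% inhibition of DNA replication, taken from dose–response.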

[3] = Cytotoxicity against human HepG2 2.2.15 cells assessed as reduction in cell viability measured after 72 hrs by MTT assay; format: cell-based
In short: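 HepG2 2.2.15 cells (HBV-producing; grown in DMEM with 10% FBS, penicillin/streptomycin and 0.38 mg/mL G418) seeded in 96-well plates and grown 24 h, then treated 72 h with compounds. Viability read by MTT absorbance at 490 nm relative to untreated cells. CC50 is the dose causing 50% cell death.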

[4] = Selectivity index, ratio of CC50 for human HepG2 2.2.15 cells to IC50 for antiviral activity against HBV infected in human HepG2.2.15 cells assessed as inhibition of DNA replication; format: toxicity, cell-based; conditions: read-out: Ratio CC50/IC50
Hepatitis B virus [5] = experiment: Antiviral activity against HBV infected in human HepG2.2.15 cells assessed as inhibition of DNA replication supplemented with fresh medium containing compound every 2 days for 6 days by RT-PCR analysis; format: functional, organism-based; conditions: HepG2 2.2.15; in short: as §3
Hepatitis B virus [6] = experiment: as §2, with “against lamivudine and entecavir-resistant” for “against”, “HBV harboring rtL180 M/rtM204V/rtT184L mutant” for “HBV”; format: functional; conditions: HepG2 2.2.15, 144 h, time 6 day
Hepatitis B virus [7] = experiment: Antiviral activity against HBV infected in human HepG2.2.15 cells assessed as inhibition of HBsAg production supplemented with fresh medium containing compound every 3 days for 6 days by EIA relative to control; format: functional, HepG2 2.2.15; conditions: time 6 day
HepG2 [8] = experiment: Induction of apoptosis in human HepG2 cells assessed as nuclear fragmentation at 5 to 20 uM after 48 hrs by Hoechst 33342 staining based fluorescence microscopic analysis; format: functional, cell-based; conditions: dose 5-20 µM
In short: (§4)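 HepG2 cells (5×10^4/well, six-well) exposed to 5, 10 or 20 μM for 48 h, washed with PBS, fixed in 4% paraformaldehyde 30 min, stained with Hoechst 33342 (20 μg/mL) 15 min at room temperature in the dark. Nuclear fragmentation and chromatin condensation scored by fluorescence microscopy.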

HepG2 [9] = experiment: Induction of apoptosis in human HepG2 cells assessed as late apoptotic cells at 5 uM after 48 hrs by Annexin-V FITC/propidium iodide staining based flow cytometric analysis (reference value: 1.11%)
HepG2 [10] = experiment: Induction of apoptosis in human HepG2 cells assessed as up regulation of Bad expression measured after 48 hrs by Western blot analysis; format: functional, cell-based
In short: (§5)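 HepG2 cells treated 5, 10 or 20 μM for 48 h, lysed; 40 μg protein/lane resolved by SDS-PAGE, transferred to PVDF, blocked in 5% nonfat milk, probed overnight at 4 °C with mouse anti-Bad, Bax, Bcl-2 or Bcl-xl, then secondary antibody 2 h. ECL detection; band densities expressed relative to GAPDH.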

HepG2 [11] = experiment: Induction of apoptosis in human HepG2 cells assessed as early apoptotic cells at 10 uM after 48 hrs by Annexin-V FITC/propidium iodide staining based fluorescence microscopic analysis (reference value: 1.68%); format: functional
SK-HEP1 = experiment: Antiproliferative activity against human SK-HEP1 cells assessed as inhibition of cell proliferation after 72 hrs by MTT assay; format: functional, cell-based; conditions: SK-HEP1, 72 h; in short: as §1
HepG2 [12] = experiment: Induction of apoptosis in human HepG2 cells assessed as down regulation of Bcl-2 expression measured after 48 hrs by Western blot analysis; format: functional, cell-based; in short: as §5
HepG2 [13] = experiment: Induction of apoptosis in human HepG2 cells assessed as necrotic cells at 20 uM after 48 hrs by Annexin-V FITC/propidium iodide staining based fluorescence microscopic analysis (reference value: 0.14%); format: functional
HepG2 [14] = experiment: Induction of apoptosis in human HepG2 cells assessed as chromatin condensation at 5 to 20 uM after 48 hrs by Hoechst 33342 staining based fluorescence microscopic analysis; format: functional, cell-based; conditions: dose 5-20 µM; in short: as §4
HepG2 [15] = experiment: Induction of apoptosis in human HepG2 cells assessed as down regulation of Bcl-xl expression measured after 48 hrs by Western blot analysis; format: functional, cell-based; in short: as §5
HepG2 [16] = experiment: Induction of apoptosis in human HepG2 cells assessed as up regulation of Bax expression measured after 48 hrs by Western blot analysis; format: functional, cell-based; in short: as §5
HepG2 [17] = experiment: Induction of apoptosis in human HepG2 cells assessed as viable cells at 5 uM after 48 hrs by Annexin-V FITC/propidium iodide staining based flow cytometric analysis (reference value: 97.07%); conditions: HepG2, 48 h
HepG2 [18] = experiment: Induction of apoptosis in human HepG2 cells assessed as late apoptotic cells at 10 uM after 48 hrs by Annexin-V FITC/propidium iodide staining based fluorescence microscopic analysis (reference value: 1.11%); format: functional
HepG2 [19] = experiment: Induction of apoptosis in human HepG2 cells assessed as early apoptotic cells at 20 uM after 48 hrs by Annexin-V FITC/propidium iodide staining based fluorescence microscopic analysis (reference value: 1.68%); format: functional
HepG2 [20] = experiment: Induction of apoptosis in human HepG2 cells assessed as necrotic cells at 5 uM after 48 hrs by Annexin-V FITC/propidium iodide staining based flow cytometric analysis (reference value: 0.14%)
HepG2 [21] = experiment: Induction of apoptosis in human HepG2 cells assessed as early apoptotic cells at 5 uM after 48 hrs by Annexin-V FITC/propidium iodide staining based flow cytometric analysis (reference value: 1.68%)
HepG2 [22] = experiment: Induction of apoptosis in human HepG2 cells assessed as necrotic cells at 10 uM after 48 hrs by Annexin-V FITC/propidium iodide staining based fluorescence microscopic analysis (reference value: 0.14%); format: functional
Huh-7 = experiment: Antiproliferative activity against human Huh-7 cells assessed as inhibition of cell proliferation after 72 hrs by MTT assay; format: functional, cell-based; conditions: Huh-7, 72 h; in short: as §1
HepG2 [23] = experiment: Induction of apoptosis in human HepG2 cells assessed as viable cells at 20 uM after 48 hrs by Annexin-V FITC/propidium iodide staining based fluorescence microscopic analysis (reference value: 97.07%); format: functional; conditions: read-out: Activity
HepG2 [24] = experiment: Induction of apoptosis in human HepG2 cells assessed as late apoptotic cells at 20 uM after 48 hrs by Annexin-V FITC/propidium iodide staining based fluorescence microscopic analysis (reference value: 1.11%); format: functional
HepG2 [25] = experiment: Induction of apoptosis in human HepG2 cells assessed as viable cells at 10 uM after 48 hrs by Annexin-V FITC/propidium iodide staining based fluorescence microscopic analysis (reference value: 97.07%); format: functional; conditions: read-out: Activity
Hepatitis B virus [26] = experiment: (§6) Antiviral activity against HBV infected in human HepG2.2.15 cells assessed as inhibition of DNA replication at 100 uM supplemented with fresh medium containing compound every 2 days for 6 days by RT-PCR analysis relative to control; format: functional; conditions: HepG2 2.2.15, 144 h, time 6 day
Hepatitis B virus [27] = experiment: as §6, with “against lamivudine and entecavir-resistant” for “against”, “HBV harboring rtL180 M/rtM204V/rtT184L mutant” for “HBV”; format: functional; conditions: HepG2 2.2.15, 144 h, time 6 day

O=c1[nH]cc(F)c(=O)[nH]1 [FLUOROURACIL]
IC50 (HepG2 [1]): 8.69 µM

COc1ccccc1CSc1nc2ccc(OCCN(C)C)cc2c(=O)n1Cc1ccccc1
IC50 (HepG2 [1]): > 20 µM
inhibition at 0.8 µM (Hepatitis B virus [2]): 11.8%
CC50 at 72 h [3]: > 10 µM

CCN(CC)CCOc1ccc2nc(SCc3ccccc3OC)n(Cc3ccco3)c(=O)c2c1
IC50 (HepG2 [1]): 19 µM
selectivity ratio [4]: > 13
IC50 (Hepatitis B virus [5]): 0.77 µM
inhibition at 0.8 µM (Hepatitis B virus [2]): 52.6%
CC50 at 72 h [3]: > 10 µM

CCN(CC)CCOc1ccc2nc(SCc3ccccc3)n(Cc3ccco3)c(=O)c2c1
IC50 (HepG2 [1]): 17.3 µM
inhibition at 0.8 µM (Hepatitis B virus [6]): 58.9%
selectivity ratio [4]: > 15.9
IC50 (Hepatitis B virus [5]): 0.63 µM
inhibition (INH) (Hepatitis B virus [7]): 13.64%
inhibition at 0.8 µM (Hepatitis B virus [2]): 67.5%
CC50 at 72 h [3]: > 10 µM

COc1ccc(C(C)=O)cc1CSc1nc2ccc(OCCCN(C)C)cc2c(=O)n1Cc1cccs1
IC50 (HepG2 [1]): 8.98 µM
inhibition at 0.8 µM (Hepatitis B virus [2]): 0.16%
CC50 at 72 h [3]: 9.63 µM

COc1ccccc1CSc1nc2ccc(OCCCN(C)C)cc2c(=O)n1Cc1ccco1
IC50 (HepG2 [1]): 6.76 µM
inhibition at 0.8 µM (Hepatitis B virus [2]): 34.4%
CC50 at 72 h [3]: 8.38 µM

CN(C)CCCOc1ccc2nc(SCc3ccccc3)n(Cc3ccco3)c(=O)c2c1
Activity (HepG2 [8]): Active
Activity (HepG2 [9]): 4.88%
Activity (HepG2 [10]): Dose-dependent effect
Activity (HepG2 [11]): 23.83%
IC50 (HepG2 [1]): 5.44 µM
IC50 (SK-HEP1): 6.75 µM
Activity (HepG2 [12]): Dose-dependent effect
inhibition at 0.8 µM (Hepatitis B virus [6]): 64%
Activity (HepG2 [13]): 5.12%
Activity (HepG2 [14]): Active
selectivity ratio [4]: > 17.2
Activity (HepG2 [15]): Dose-dependent effect
Activity (HepG2 [16]): Dose-dependent effect
IC50 (Hepatitis B virus [5]): 0.58 µM
viability at 5 µM (HepG2 [17]): 81.5%
Activity (HepG2 [18]): 14.15%
Activity (HepG2 [19]): 40.31%
Activity (HepG2 [20]): 0.49%
inhibition (INH) (Hepatitis B virus [7]): 4.55%
inhibition at 0.8 µM (Hepatitis B virus [2]): 67.3%
Activity (HepG2 [21]): 13.07%
Activity (HepG2 [22]): 4.5%
IC50 (Huh-7): 6.42 µM
viability at 20 µM (HepG2 [23]): 22.9%
Activity (HepG2 [24]): 31.67%
CC50 at 72 h [3]: > 10 µM
viability at 10 µM (HepG2 [25]): 57.5%

CCN(CC)CCOc1ccc2nc(SCc3cc(C(C)=O)ccc3OC)n(Cc3ccco3)c(=O)c2c1
IC50 (HepG2 [1]): 17 µM
inhibition at 0.8 µM (Hepatitis B virus [2]): 45.2%
CC50 at 72 h [3]: > 10 µM

COc1ccc(C(C)=O)cc1CSc1nc2ccc(OCCN(C)C)cc2c(=O)n1Cc1ccco1
IC50 (HepG2 [1]): 11.3 µM
inhibition at 0.8 µM (Hepatitis B virus [2]): 20.7%
CC50 at 72 h [3]: > 10 µM

CN(C)CCOc1ccc2nc(SCc3ccccc3)n(Cc3ccco3)c(=O)c2c1
IC50 (HepG2 [1]): 17.5 µM
inhibition at 0.8 µM (Hepatitis B virus [2]): 21.7%
CC50 at 72 h [3]: > 10 µM

Nc1ccn([C@@H]2CS[C@H](CO)O2)c(=O)n1 [LAMIVUDINE]
selectivity ratio [4]: > 1000
inhibition at 100 µM (Hepatitis B virus [26]): 90%
IC50 (Hepatitis B virus [5]): < 0.1 µM
inhibition (INH) (Hepatitis B virus [7]): 9.09%
inhibition at 0.8 µM (Hepatitis B virus [2]): 84.4%
inhibition at 100 µM (Hepatitis B virus [27]): 15.7%
CC50 at 72 h [3]: > 100 µM

CN(C)CCOc1ccc2nc(SCc3ccccc3)n(Cc3cccs3)c(=O)c2c1
selectivity ratio [4]: > 13
IC50 (Hepatitis B virus [5]): 0.77 µM
inhibition at 0.8 µM (Hepatitis B virus [2]): 53.6%
CC50 at 72 h [3]: > 10 µM

Reference: ChEMBL document CHEMBL4765418, “Discovery of novel quinazolinone derivatives as potential anti-HBV and anti-HCC agents” (Eur J Med Chem, 2020)
